Measured values collected from several papers.
Lines come from different studies, so protocols differ.
Target: Calcium/calmodulin-dependent protein kinase type 1 (CAMK1, Homo sapiens, UniProt Q14012)

| SMILES | test | conditions | measurement | result |
| --- | --- | --- | --- | --- |
| O=C(Nc1cnc(Oc2ccc(F)cc2)nc1)N1CCc2ncccc2[C@@H]1c1ccc(F)cc1 | cell-free assay, competition with immobilised ligand | 1 µM | remaining binding | 73% |
| Cn1c(=O)n(-c2ccc(C(C)(C)C#N)cc2)c2c3cc(-c4cnc5ccccc5c4)ccc3ncc21 | enzyme activity, inhibitor | 10 µM | remaining activity | 100% |
| Nc1c(C(=O)NCc2ccc(C(=O)NCCCC3CCCCC3)cc2)cnn1-c1ccccc1 | cell-free assay, competition with immobilised ligand | 0.1 µM | remaining binding | 100% |
| COc1cc(Cl)c(C(=O)N[C@@H](CN[C@H]2CC[C@@H](N)CC2)Cc2ccc(C#N)cc2)cc1-c1ccc(CN[C@H](C)c2ccc(C)cc2)o1 | enzyme activity, inhibitor | 1 µM | remaining activity | 108% |
| N#CCCc1ccc2c(c1)-c1[nH]c3ccc([N+](=O)[O-])cc3c1CC(=O)N2 | cell-free assay | 0.5 µM | remaining signal | 96% |
| CN1CC(Oc2cnc(C#N)cc2-c2ccn3nc(NC(=O)C4CC4)cc3c2)C1 | enzyme activity, inhibitor | 1 µM | inhibition | 1% |
| CCCOc1ccc(OC)c(F)c1C(=O)c1ccc(C(=O)N[C@@H]2CNC[C@H]2NC(=O)c2ccc3[nH]ncc3c2)cc1 | enzyme activity, inhibitor | 10 µM | remaining activity | 34% |
| Cc1ccc(Nc2nccc(N(C)c3ccc4c(C)n(C)nc4c3)n2)cc1S(N)(=O)=O | enzyme activity, inhibitor | 10 µM | inhibition | 52% |
| Nc1ncnc2occ(-c3ccc(NC(=O)Nc4cc(C(F)(F)F)ccc4F)cc3)c12 | cell-free assay | 20 µM | remaining signal | 5.5% |
| Oc1cccc(-c2nc(N3CCOCC3)c3oc4ncccc4c3n2)c1 | cell-free assay | 0.5 µM | remaining signal | 101% |
| CCN(CC)CCNC(=O)c1c(C)[nH]c(/C=C2\C(=O)Nc3ccc(F)cc32)c1C | enzyme activity, inhibitor | 10 µM | inhibition | 87% |
| COc1cc(-c2cn(C3CCc4c(F)cccc4N(CC(F)(F)F)C3=O)nn2)ccc1-n1cnc(C)c1 (stereo not drawn) | cell-free assay, competition with immobilised ligand | 1 µM | remaining binding | 100% |
| COc1cc(Nc2cnc(C#N)c(O[C@H](C)CN(C)C)n2)ncc1-c1cnn(C)c1 | enzyme activity, inhibitor, radiometric | 1 µM | remaining activity | 92% |
| NS(=O)(=O)c1cc(NC(=O)Cc2ccccc2)ccc1Oc1cccc(Cl)c1 | cell-free assay, competition with immobilised ligand | 1 µM | remaining binding | 90% |
| Nc1nc(Nc2ccccc2)sc1C(=O)c1c(F)cccc1F | enzyme activity, inhibitor | 10 µM | remaining activity | 55% |
| Cc1ccc(C(=O)Nc2ccc(CN3CCN(C)CC3)c(C(F)(F)F)c2)cc1C#Cc1cnc2cccnn12 | enzyme activity | 23.5 nM | remaining activity | 74% |
| O=C(Nc1cccnn1)N1CC(C/C=C/c2cncc(Oc3ccc(C(F)(F)F)cn3)n2)C1 | cell-free assay, competition with immobilised ligand | 1 µM | remaining binding | 100% |
| O=C(Nc1cnn(-c2csc(C(=O)NC3COC3)c2)c1)Nc1c(F)cccc1Cl | enzyme activity, inhibitor | 5 µM | remaining activity | 98% |
| CCCCNc1ncc2c(-c3ccc(F)cc3)nn(C[C@H]3CC[C@H](N)CC3)c2n1 | target engagement in cells, inhibitor, chemoproteomics | 20 mM | inhibition | 2.2% |
| CC(C)c1ccc(NC(=O)c2cccs2)c(-c2nc3ccccc3[nH]c2=O)c1 | enzyme activity, inhibitor | 1 µM | activity vs control | 104% |
| O=C(O)[C@@H]1[C@@H](Cn2nnc3ccccc3c2=O)CC[C@H]1C(=O)c1ccc(OCCC2CCOCC2)cc1 | cell-free assay, competition with immobilised ligand | 1 µM | remaining binding | 92% |
